A selection: hits, their analogues and other compounds. The true share with any hit is near 1.8%.
DNMT1 block = human DNMT1 methyltransferase inhibitors, primary screen, biochemical, molecular beacon, fluorescence, HinP1I cleavage, uHTS; inhibition (reported as % activation of signal), % at 10 µM; 360,000 compounds, 0.83% hits; AID 588458, 2011; in the data active means inhibition above about 50%
Scp-1 inhibitor = Scp-1 phosphatase inhibitors, primary screen, biochemical, colorimetric, uHTS | Recombinant Scp1, phosphopeptide, malachite green phosphate absorbance | inhibition, % at 20 µM | 340,000 compounds, 0.88% hits;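 active means inhibition above about 50% at 20 µM, limit read from the data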;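 further: plate controls were DMSO wells with enzyme for no effect and wells lacking enzyme for full effect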
Target sequence (Q9GZU7 76-261 limits assumed): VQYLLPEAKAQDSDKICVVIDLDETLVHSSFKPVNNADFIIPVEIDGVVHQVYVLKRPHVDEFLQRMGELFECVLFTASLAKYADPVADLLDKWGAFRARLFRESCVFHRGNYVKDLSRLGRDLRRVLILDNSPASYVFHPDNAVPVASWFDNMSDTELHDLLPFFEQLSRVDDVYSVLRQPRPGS
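System: truncated SCP-1 phosphatase (76-261aa); medium: Tris acetate buffer pH 5.5 with MgCl2 and Tween-20; incubation: 45 min room-temperature reaction, 5 min colour, 30 min stabiliser; compound: single 20 µM dose, 1% DMSO; reagent: Phosphorylated 17-residue peptide substrate; read-out: % inhibition at 20 µM; technique: colorimetric free-phosphate detection, absorbance 630 nm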
LMPTP block = LMPTP phosphatase inhibitors, primary screen, biochemical, fluorescence intensity, uHTS; Low molecular weight phosphotyrosine protein phosphatase (Homo sapiens), P24666; recombinant LMPTP-A, OMFP fluorogenic substrate; inhibition, % at 20 µM; 360,000 compounds, 0.22% hits;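 active means compounds that cut the enzyme signal by at least half of the control window in the single-dose screen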;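 further: plate controls were DMSO wells with enzyme plus substrate for no effect and substrate without enzyme for full effect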
Target sequence (P24666 whole entry, looked up): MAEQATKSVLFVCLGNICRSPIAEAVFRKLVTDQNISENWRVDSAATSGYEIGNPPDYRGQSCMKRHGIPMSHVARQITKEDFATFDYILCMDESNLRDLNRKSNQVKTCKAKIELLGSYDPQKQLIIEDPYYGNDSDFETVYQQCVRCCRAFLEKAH
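Assay system: LMPTP-A, protein tyrosine phosphatase of low molecular weight / Medium: pH 6.0 Bis-Tris buffer with DTT and Triton X-100 / Schedule: 50 min enzyme reaction at room temperature, protected from light / Measured by: endpoint fluorescence intensity from OMFP dephosphorylation / Read-out basis: % inhibition relative to no-enzyme and uninhibited control wells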
SUMO1-SIM PPI = modulators of SUMO1 protein-protein interactions, primary screen, biochemical, uHTS. Small ubiquitin-related modifier 1 (Homo sapiens), P63165. SUMO1 binding to a labelled peptide, TR-FRET, 1 h. inhibition, % at 20 µM. 360,000 compounds, 0.33% hits; in the data active means inhibition above about 37%
Target sequence (P63165 whole entry, looked up): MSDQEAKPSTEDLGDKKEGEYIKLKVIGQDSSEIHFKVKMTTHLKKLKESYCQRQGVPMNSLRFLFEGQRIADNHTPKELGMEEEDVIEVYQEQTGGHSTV
STEP inh = STEP phosphatase inhibitors, primary screen, biochemical, fluorescence intensity, uHTS | recombinant STEP, OMFP fluorogenic substrate | inhibition, % at 20 µM | 360,000 compounds, 0.25% hits;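 active means inhibition at 20 µM, scaled per plate between control wells, above about 37%, limit read from the data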;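 further: 0% = DMSO with enzyme and substrate and 100% = substrate only without enzyme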
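Assay system: isolated STEP enzyme / Timing: 20 min at room temperature, dark / Doses: 20 µM, 1% DMSO / Technique: fluorescence intensity, excitation 480 nm, emission 540 nm / Reagent: fluorogenic phosphatase substrate OMFP at 25 µM final / Measure: percent inhibition scaled to no-enzyme and uninhibited-enzyme controls, plate-pattern corrected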
Beacon interf DR = spectral interference with molecular beacon fluorescence, dose response, artefact control for DNMT1 inhibitor project, biochemical, fluorescent molecular beacon | shares compounds with DNMT1 block | spectral interference counter-screen | IC50, µM | 200 tested, under 10 active | AID 602382, 2012; call rule not given here
DNMT1 confirm = DNMT1 methyltransferase inhibitor retest, confirmation, biochemical, molecular beacon, fluorescence, single concentration; shares compounds with DNMT1 block; DNMT1 molecular beacon HinP1I cleavage; inhibition, % at 10 µM; 2,300 compounds, 8% hits; AID 602385, 2012;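 active means average inhibition of at least 30% in the single-concentration confirmation test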
Beacon interf = counter-screen for DNMT1 inhibitors: spectral interference; DNMT1 molecular beacon spectral interference counterscreen, fluorescence 485/520; 2,300 compounds, 1% hits; shares compounds with DNMT1 block; activation (fluorescence interference), % at 10 µM;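 active means activation of at least 30% at 10 µM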;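 further: DNMT1 catalytic domain with a HinP1I cleavage step and a FAM/dabcyl DNA beacon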
An asterisk follows results filed as active; . = no result given.

SMILES	DNMT1 block	Scp-1 inhibitor	LMPTP block	SUMO1-SIM PPI	STEP inh	DNMT1 confirm	Beacon interf	others
COc1ccc(N(C)S(=O)(=O)c2cccc(C(=O)NCC(c3cccs3)N(C)C)c2)cc1 (configuration not stated)	-1.5	-5.7	-7.0	-13.9	-3.0	.	.
Cc1ccc(N2C(=O)N(CC(=O)Nc3ccc(C)cc3Cl)C(=O)C2C)cc1 (configuration not stated)	3.2	-9.0	0.0	7.3	8.1	.	.
OC(c1ccccc1)(c1ccccc1)c1nccc2ccccc12	-2.5	1.1	-0.8	-1.0	2.3	.	.
O=C(NCCCN1CCCC1=O)c1ccccc1OCc1ccc(Cl)cc1Cl	4.8	-1.1	0.3	4.6	2.7	.	.
O=[N+]([O-])c1ccc2c(c1)-c1ccccc1C2O (configuration not stated)	10.4	.	1.7	-27.5	-1.8	.	.
CC1(C)CN(c2ccc(Br)cc2)C(=O)[C@H]1CC(=O)Nc1ccccc1	0.8	.	0.4	7.4	0.0	.	.
CCn1c(CC(=O)Nc2ccccc2F)nnc1SCC(=O)N1CCN(c2ccccc2)CC1	76.9*	-6.4	-1.4	-2.1	0.5	1.3	1.2
CN1CCN(NC(=O)c2ccc(Cl)c(S(=O)(=O)Nc3ccc(Cl)cc3)c2)CC1	1.2	0.9	-6.4	2.5	1.0	.	.
Cc1ccc(NC(=O)c2nc[nH]c2C(=O)NCCCCNC(=O)c2[nH]cnc2C(=O)Nc2ccc(C)cc2)cc1	88.8*	-8.6	1.6	3.4	-4.2	2.3	-3.6
CCSC1=N/C(=C\c2ccc3c(c2)OCO3)C(=O)S1	3.0	-4.2	1.6	-10.0	-0.1	.	.
Cc1ccc(NC(=O)CSc2nsc(SCC(=O)Nc3ccc(C)cc3C)c2C#N)c(C)c1	52.3*	-3.1	-1.5	-0.7	-0.6	3.0	3.3
Cc1cc(N/N=C/c2ccc(O)cc2)nc(NS(=O)(=O)c2ccccc2)n1	82.6*	48.3	17.7	14.5	41.4*	1.3	-0.6
CC1CCc2c(nc3ncnn3c2NCCc2ccccc2F)C1 (configuration not stated)	0.3	-3.7	0.1	9.0	-3.4	.	.
O=C(O)C(c1ccccc1)N1C(=O)/C(=C\c2ccc(-c3ccccc3Cl)o2)SC1=S (configuration not stated)	98.3*	35.2	76.9*	91.9*	44.8*	69.4*	0.3	Beacon interf DR=34.4*
CCCN(CC(=O)Nc1ccccc1OC)C(=O)c1ccc(S(=O)(=O)Nc2ccccc2)cc1	62.1*	-3.9	-0.6	-3.8	-2.0	1.0	-8.2
CCc1nc(N=Nc2c(O)[nH]c3ccccc23)c2c3c(sc2n1)CCC3	64.4*	4.5	-0.2	-3.3	1.2	1.9	-3.7
C[C@@H]1CCCCO[C@@H](CN(C)C(=O)c2ccncc2)[C@@H](C)CN([C@H](C)CO)C(=O)c2cc(N(C)C)ccc2O1	1.2	.	-1.9	-0.3	0.5	.	.
COc1ccc(CNC(=O)CN(Cc2ccccc2)C(=O)CCC(=O)Nc2nccs2)cc1	1.9	-2.3	-2.2	-1.9	-1.6	.	.
COCc1c(C(=O)NCc2ccccc2CN2CCCC2)oc2ccccc12	-1.6	-1.4	1.2	-18.9	1.1	.	.
O=C(c1ccc2[nH]c3c(c2c1)CCCC3)N1CCN(c2ccc(F)cc2)CC1	59.4*	-1.7	1.8	1.0	1.5	1.4	5.6
CC(=O)N(CN1C(=O)c2ccccc2C1=O)c1ccc2c(c1)oc1ccccc12	79.0*	-4.4	0.0	-10.6	-0.6	2.3	1.8
CCOc1ccc(CCN2C(=S)N([C@@H](CC(C)C)CN3CCCC3CN3C(=S)NC[C@@H]3CC(C)C)C[C@@H]2Cc2ccccc2)cc1 (some centres not stated)	9.8	21.3	4.5	1.2	3.3	.	.
Cc1ccc(NC(=O)CSCc2ccco2)cc1	4.1	-3.7	-1.9	0.5	2.2	.	.
CCCn1c(N)c(NCCN2CCOCC2)c(=O)n(CC(=O)NCc2ccccc2)c1=O	86.1*	-8.3	-0.4	1.6	0.3	8.9	7.3
O=Cc1cccc(OCc2cn(CC(=O)c3ccc(O)cc3)nn2)c1	57.7*	.	-0.9	3.8	1.7	4.5	-3.6
SMILES	DNMT1 block	Scp-1 inhibitor	LMPTP block	SUMO1-SIM PPI	STEP inh	DNMT1 confirm	Beacon interf	others
Cc1ccc(-c2nc(C(=O)NCCCN(C)C)cc3c2[nH]c2ccccc23)cc1	56.4*	-1.8	2.7	3.5	0.3	0.1	-2.1
COc1ccc(NC(=O)C2Cc3c(-c4cccc(C(N)=O)c4)ccnc3O2)cc1 (configuration not stated)	54.7*	.	-1.0	3.5	0.7	12.0	6.2
Nc1ccc2c(c1)[nH]c(=O)c1ccccc12	80.0*	-0.3	-0.2	-3.0	1.8	5.6	1.2
Cc1c(C(=O)OCc2nc3ccsc3c(=O)[nH]2)oc2ccccc12	4.0	-6.1	-1.3	7.8	3.9	.	.
O=C(Cn1c(=O)oc2ccccc21)Nc1ccc(Br)cc1	2.4	-1.6	1.1	6.2	0.7	.	.
O=C(Cc1ccccc1)Nc1ccc(N2CCCC2)cc1	94.2*	1.7	37.2	-0.8	1.1	6.4	-4.0
Cc1csc(N=Cc2ccc([N+](=O)[O-])o2)n1	86.3*	.	42.8	24.9	8.1	4.4	-5.4
CCN(CC)S(=O)(=O)c1cccc(NC2=NCCCCC2)c1	-0.9	-10.7	2.1	2.1	4.1	.	.
COCCNc1nnc(Cc2ccc(OC)c(OC)c2)c(=O)[nH]1	2.7	4.2	-1.2	-4.3	-1.3	.	.
Cc1ccc(C(=O)NCCNc2nc3cc(C)c(C)cc3cc2C)cc1	55.8*	5.0	1.3	24.2	3.0	6.2	0.9
Cc1nc(C(=O)Nc2ccccc2Cl)cc2c1[nH]c1ccccc12	50.1*	3.2	-0.8	-1.1	0.1	0.6	-0.2
CCCc1n(CC(O)COCc2ccccc2)c2ccccc2[n+]1C (configuration not stated)	3.4	20.7	1.4	-0.9	-2.7	.	.
NC1=C(c2ccc([N+](=O)[O-])cc2)C(=O)CO1	0.6	-0.8	0.3	-22.9	1.0	.	.
CCC(OC(=O)c1ccco1)C(=O)NCc1ccc2c(c1)OCO2 (configuration not stated)	2.2	6.6	-1.0	-0.9	2.1	.	.
c1cnc2nc3c4ccccc4c4ccccc4c3nc2c1	51.5*	13.2	8.4	35.6	-1.6	-0.5	-0.1

Screening results: PubChem BioAssay, Sanford-Burnham Center for Chemical Genomics
